Assay results taken from ChEMBL document CHEMBL1121956, “Potential antitumor agents. 37. Organophosphorus derivatives of 9-anilinoacridine” (1982).

Columns and labels:
[1] = test system: P388; test: Percentage increase in life span was measured for P-388 cells […] after intraperitoneal administration of a dose of 125 mg/kg; format: functional; settings: Mus musculus, P388, ip
Outline: (§1)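 Mice received 10⁶ P-388 leukemia cells ip. Drug in 0.1 mL of 30% aqueous ethanol was injected ip on days 1, 5 and 9. Doses ran from a toxic level downward at 0.67-fold intervals, with 6 mice per group and 20–30 controls. The percentage increase in mean survival time over controls was taken at the optimal dose. ILS below 20% was treated as nonsignificant.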

[2] = test system: L1210; test: Concentration for inhibiting the growth of L1210 cells by 50% over 3 days was determined; format: functional; settings: Mus musculus, L1210, 72 h; read-out: ID50 (the source's name)
[3] = test system: P388; test: Concentration for inhibiting the growth of P-388 cells by 50% over 3 days was determined; format: functional; settings: Mus musculus, P388, 72 h; read-out: ID50 (the source's name)
Outline: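 Cytotoxicity was measured against cultured murine leukemia cells, P-388 and L1210, over 3 days of continuous drug exposure. Culture and drug-addition conditions follow an earlier report. The value is the drug concentration that inhibits growth by 50% over the 3 days.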

[4] = test system: Nucleic Acid; test: […] association constant for DNA binding to poly (dA.dT); format: nucleic-acid assay
Outline: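 Association constant for binding to the synthetic polynucleotide poly(dA-dT). Measured by a method described in earlier work.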

[5] = test system: P388; test: Percentage increase in life span was measured for P-388 cells […] after intraperitoneal administration of a dose of 50 mg/kg; format: functional; settings: Mus musculus, P388, ip; outline: as §1
[6] = test system: P388; test: Percentage increase in life span was measured for P-388 cells […] after intraperitoneal administration of a dose of 65 mg/kg; format: functional; settings: Mus musculus, P388, ip; outline: as §1
[7] = test system: P388; test: Percentage increase in life span was measured for P-388 cells […] after intraperitoneal administration of a dose of 8.9 mg/kg; format: functional; settings: Mus musculus, P388, ip; outline: as §1
[8] = test system: P388; test: animal or person; settings: Mus musculus, P388, ip
[9] = test system: P388; test: Percentage increase in life span was measured for P-388 cells […] after intraperitoneal administration of a dose of 30 mg/kg; format: functional; settings: Mus musculus, P388, ip; outline: as §1
[10] = test system: P388; test: Percentage increase in life span was measured for P-388 cells […] after intraperitoneal administration of a dose of 66 mg/kg; format: functional; settings: Mus musculus, P388, ip; outline: as §1
[11] = test system: P388; test: Percentage increase in life span was measured for P-388 cells […] after intraperitoneal administration of a dose of 250 mg/kg; format: functional; settings: Mus musculus, P388, ip; outline: as §1
[12] = test system: P388; test: Percentage increase in life span was measured for P-388 cells […] after intraperitoneal administration of a dose of 110 mg/kg; format: functional; settings: Mus musculus, P388, ip; outline: as §1
[13] = test system: P388; test: Percentage increase in life span was measured for P-388 cells […] after intraperitoneal administration of a dose of 190 mg/kg; format: functional; settings: Mus musculus, P388, ip; outline: as §1
[14] = test system: P388; test: Percentage increase in life span was measured for P-388 cells […] after intraperitoneal administration of a dose of 33 mg/kg; format: functional; settings: Mus musculus, P388, ip; outline: as §1
[15] = test system: P388; test: Percentage increase in life span was measured for P-388 cells […] after intraperitoneal administration of a dose of 150 mg/kg; format: functional; settings: Mus musculus, P388, ip; outline: as §1
[16] = test system: P388; test: Percentage increase in life span was measured for P-388 cells […] after intraperitoneal administration of a dose of 330 mg/kg; format: functional; settings: Mus musculus, P388, ip; outline: as §1

## COP(=O)(Cc1ccc(Nc2c3ccccc3nc3ccccc23)cc1)OC
[1]
  ILS at 125 mg/kg: 2%
[2]
  IC50: 670 nM
[3]
  IC50: 1400 nM
[4]
  Log K: 5.67

## CNP(=O)(NC)Nc1ccc(Nc2c3ccccc3nc3ccccc23)cc1
[2]
  IC50: 2500 nM
[3]
  IC50: 2000 nM
[4]
  Log K: 6.84
[5]
  ILS at 50 mg/kg: 11%

## CP(C)(=O)Nc1ccc(Nc2c3ccccc3nc3ccccc23)cc1
[2]
  IC50: 1300 nM
[3]
  IC50: 1000 nM
[6]
  ILS at 65 mg/kg: 18%
[4]
  Log K: 6.81

## COc1cc(NP(=O)(OC)OC)ccc1Nc1c2ccccc2nc2ccccc12
[2]
  IC50: 70 nM
[7]
  ILS at 8.9 mg/kg: 67%
[3]
  IC50: 36 nM
[4]
  Log K: 5.64

## COc1cc(NS(C)(=O)=O)ccc1Nc1c2ccccc2nc2ccccc12 [AMSACRINE]
[3]
  IC50: 30 nM
[4]
  Log K: 5.57
[8]
  ILS at 13.3 mg/kg: 78%

## O=P1(Nc2ccc(Nc3c4ccccc4nc4ccccc34)cc2)OCCO1
[2]
  IC50: 180 nM
[3]
  IC50: 110 nM
[4]
  Log K: 6.52
[9]
  ILS at 30 mg/kg: 54%

## CS(=O)(=O)Nc1cccc(Nc2c3ccccc3nc3ccccc23)c1
[2]
  IC50: 110 nM
[10]
  ILS at 66 mg/kg: 53%
[3]
  IC50: 90 nM

## COP(=O)(Nc1cccc(Nc2c3ccccc3nc3ccccc23)c1)OC
[2]
  IC50: 1800 nM
[11]
  ILS at 250 mg/kg: 34%
[3]
  IC50: 1400 nM
[4]
  Log K: 5.66

## CCOP(=O)(Nc1ccc(Nc2c3ccccc3nc3ccccc23)cc1)OCC
[2]
  IC50: 230 nM
[12]
  ILS at 110 mg/kg: 28%
[3]
  IC50: 200 nM
[4]
  Log K: 6.47

## COP(=O)(NC(=O)c1ccc(Nc2c3ccccc3nc3ccccc23)cc1)OC
[13]
  ILS at 190 mg/kg: 12%
[2]
  IC50: > 35 nM
[3]
  IC50: 4800 nM
[4]
  Log K: 5.56

## CN(C)P(=O)(Nc1ccc(Nc2c3ccccc3nc3ccccc23)cc1)N(C)C
[2]
  IC50: 1500 nM
[3]
  IC50: 1300 nM
[4]
  Log K: 6.08
[5]
  ILS at 50 mg/kg: 29%

## CC(=O)Nc1ccc(Nc2c3ccccc3nc3ccccc23)cc1
[2]
  IC50: 100 nM
[3]
  IC50: 54 nM
[9]
  ILS at 30 mg/kg: 57%

## COP(=O)(Nc1ccc(Nc2c3ccccc3nc3ccccc23)cc1)OC
[2]
  IC50: 15 nM
[3]
  IC50: 10 nM
[4]
  Log K: 6.26
[14]
  ILS at 33 mg/kg: 74%

## CNC(=O)Nc1ccc(Nc2c3ccccc3nc3ccccc23)cc1
[2]
  IC50: 100 nM
[3]
  IC50: 86 nM
[9]
  ILS at 30 mg/kg: 53%

## O=P1(Nc2ccc(Nc3c4ccccc4nc4ccccc34)cc2)NCCCO1 (stereo unspecified)
[2]
  IC50: 800 nM
[3]
  IC50: 450 nM
[4]
  Log K: 6.58
[5]
  ILS at 50 mg/kg: 9%

## NP(=O)(O)Nc1ccc(Nc2c3ccccc3nc3ccccc23)cc1
[2]
  IC50: 1800 nM
[3]
  IC50: 2800 nM
[4]
  Log K: 4.83

## COC(=O)Nc1ccc(Nc2c3ccccc3nc3ccccc23)cc1
[2]
  IC50: 60 nM
[3]
  IC50: 26 nM
[9]
  ILS at 30 mg/kg: 98%

## CS(=O)(=O)Nc1ccc(Nc2c3ccccc3nc3ccccc23)cc1
[2]
  IC50: 35 nM
[3]
  IC50: 40 nM
[15]
  ILS at 150 mg/kg: 93%

## COP(=O)(O)Nc1ccc(Nc2c3ccccc3nc3ccccc23)cc1
[2]
  IC50: 2000 nM
[3]
  IC50: 4000 nM
[4]
  Log K: 5.37

## O=P1(Nc2ccc(Nc3c4ccccc4nc4ccccc34)cc2)OCCCO1
[2]
  IC50: 110 nM
[3]
  IC50: 50 nM
[4]
  Log K: 6.78
[9]
  ILS at 30 mg/kg: 47%

## CS(=O)(=O)Cc1ccc(Nc2c3ccccc3nc3ccccc23)cc1
[16]
  ILS at 330 mg/kg: 49%
[2]
  IC50: 250 nM
[3]
  IC50: 270 nM
[4]
  Log K: 5.76
